Test results from the RNAGym collection of RNA variant scans (doi:10.1101/gad.245936.114).
Fewer inactive variants are shown than the library holds.

B1: tRNA (parent)
chain: CUCUCGGUAGCCAAGUUGGUUUAAGGCGCAAGACUUUAAUUUAUCACUACGAAAUCUUGAGAUCGGGCGUUCGACUCGCCCCCGGGAGAUUUUUUCCUCGAGCAA

Variants of: B1
Experiment: nonsense suppression (GFP-seq) (ratio to wild type); higher = more function; SUP4oc tRNA, yeast GFP reporter sort-seq
How it was run: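 Yeast were grown in raffinose/galactose medium with 80 mg/L adenine, each strain bearing a genome-integrated ochre-suppressor tRNA variant from a ~3% random-mutation library, a galactose-driven GFP ochre reporter, and RFP. After sorting into GFP/RFP bins, every bin was sequenced on an Illumina platform at phred ≥30. The GFPSEQ value, a measure of nonsense suppression, is the weighted bin median GFP/RFP relative to the unmutated parent tRNA, using each variant's estimated cell share per bin as the weight. Only variants with ≥100 reads and ≥30 cells were included.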

Variant	nonsense suppression
U8A G85U	0.071
C12U C81A	0.0405
U55C C75U	0.903
U17A G28U A31C C80G G84C G86A	≤ 0.026
A9G G84U	0.0539
U2A U4C U16C	0.0971
G25C C34A A87G	≤ 0.026
A24G C79U	0.0352
A9C U21A A31G U71C	≤ 0.026
A9C U20G U21G G86A	≤ 0.026
U4G A89U	0.0348
U4C U21C G67A	0.0868
A54G G67C	≤ 0.026
A54U C64U	0.0513
A31U G61U	0.0345
U20C C80U	0.036
G19U A54U C72G	≤ 0.026
A14C G59A U70G	≤ 0.026
U21G G69U	≤ 0.026
U58A U70C A74G	≤ 0.026
U21G	1.04
A13G C75A	0.71
U21C G69C	≤ 0.026
U22A A87G	0.501

Variant	nonsense suppression
U4G	1.16
C3U G10C A23U C83G G85A A89U	≤ 0.026
A13U C27U G85A	0.22
U2C U57A	0.0292
G7C G19C G66U G69C	≤ 0.026
A9G A74C	0.0286
A13C C75U	1.09
A24C A30U	0.11
U4G G18C G28A A74G	≤ 0.026
C5G G66U U71C	≤ 0.026
U21G A60C	0.0285
C5G U16A U22C U57C C72U A87C	≤ 0.026
A24U C29A C79U	≤ 0.026
A14G A30U	0.0337
A9G C11U G61C	≤ 0.026
U2A G84A A89G	≤ 0.026
U4G C5U	0.0955
A24C A60C	0.0269
U22A A23C	0.153
U58G C77U	≤ 0.026
A14G U17A G25A C29U U63G	≤ 0.026
G28A C75G	1.02
A9G U22A	0.212
C3U U57C G69A G73A G85A	≤ 0.026

Variant	nonsense suppression
U20G C82U	0.838
U21G A24U	0.0683
U22A G86U	0.033
U8C U20A	0.0281
C29U U57G G85C	≤ 0.026
C34G G78A C81G	≤ 0.026
G15U U55A	≤ 0.026
C5G C12G U16C G32A	≤ 0.026
A24U A30G	0.148
C1G A54C	0.0309
A23U A31G A33G G67C	≤ 0.026
U4C G73A	1.04
U20G G28A C82U	0.239
G28U G78A	0.0292
C12U A30G	0.363
C3A A23C G26A U58A G78C	≤ 0.026
C81G G88A	≤ 0.026
A13U A24G G61C	0.0375
C79U G86C	0.0687
U20C A87U	0.0273
A9U U63C	0.0507
C12U C29G U35A	≤ 0.026
U20C A30G	0.129
U35C C77A G85C	≤ 0.026

Variant	nonsense suppression
A9G C27G	≤ 0.026
C34G U57A	≤ 0.026
A24C A54G	0.0609
A31G C75A	1.06
U2G G78U	0.0774
U2G U55G	≤ 0.026
U17C G73A	0.899
A13G C82A	≤ 0.026
C29U G61U	0.754
U16A U22G C79U	0.208
G73A G84A	0.191
G15A U22C	0.147
U20A U76C	0.719
G19A G26U C27G	≤ 0.026
G28U A30C A33G A54G U76C C79A	≤ 0.026
A31G C83U	0.0743
A31U G59C	≤ 0.026
C12U G25A G61C	0.823
U35G C56A G61U U63A	≤ 0.026
U4C G78U	1.12
U63A G78A	0.06
U2C C12G	≤ 0.026
A13C A87G	0.127
G28A C82U	1.15

Variant	nonsense suppression
C79A A87C	≤ 0.026
C29U A30C	0.196
U17G C68A G69U	≤ 0.026
A9U G10A	0.0292
U16C G73A	1.22
U70G C82G	≤ 0.026
G15A U21C C34G U35G U58A	≤ 0.026
U22A G28A	1.14
A60C G73U	0.049
C12U G61U	0.248
U4G G78U	0.0997
C11G A30G G67U	≤ 0.026
U55C U63A	0.244
G67A G78U	0.0411
U63G A87U	0.0518
C3G C11A C81G	≤ 0.026
U16A C82U	0.886
C68U U71C	0.0274
U2G G85U	0.0411
U17C C68A C82U	≤ 0.026
G7C A60U G61A C82G	0.0263
A31G G61C	0.275
A9C A30U	0.0886
C5A A24U G66A	≤ 0.026

Variant	nonsense suppression
A54U G84U	0.0565
A31U A60C	0.0348
G32U G66A	≤ 0.026
A9G A54C	0.207
U16A U22C	1.08
C29U C72U	0.101
A9G G73A	0.12
C34G U55C	0.276
G6U U58G U76C C80G	≤ 0.026
A24U U76C	0.131
C12U C75G	1.23
U17A A23U G84A	≤ 0.026
C3G C29G A54U	≤ 0.026
U4G G61A C75A	0.558
G18A G73A	≤ 0.026
U21G A24C	0.493
C75G G85U	1.12
C34U U35G U57C G61A C82U	≤ 0.026
A13G U21G	0.026
A60G G78A	0.0542
U4G U8A	≤ 0.026
A13U C83U	0.157
A9G	0.45
A14G G19A A31U G66C A74C G78U	≤ 0.026

Variant	nonsense suppression
G28C	1.17
G28C C79A G85C	0.0328
U8C A54C	0.0833
U20C A54U	0.62
U4A A23G	0.288
A24U G85A A87G	0.215
G6A U63G C81U	≤ 0.026
G10U U20G U57C	≤ 0.026
G26C G61A	≤ 0.026
U63A G66U U71A A87G	≤ 0.026
C1U U2G G18U	≤ 0.026
A13U C77U	0.0452
A9G A14C A54G	≤ 0.026
A23C U35G	≤ 0.026
A31G U63C	0.333
G15U U17A U55C	≤ 0.026
A60C C75U	0.167
A33G C79U	0.0403
C5A U63A G66C	≤ 0.026
C12U G28U	0.0705
C5A A31C	≤ 0.026
A23G U70C	≤ 0.026
A74U C79U	0.0357
